pIC50: −log10 of the molar value.
How the values were obtained:
[1] = target: Vascular endothelial growth factor receptor 1 (Homo sapiens, UniProt P17948); test: Inhibition of VEGFR1 by HTRF assay
[2] = target: Epidermal growth factor receptor (Homo sapiens) (UniProt P00533); test: Inhibition of EGFR at 10 uM
[3] = Inhibition of Bcr-Abl T315 mutant at 10 uM
[4] = target: Receptor-type tyrosine-protein kinase FLT3 (Homo sapiens) (UniProt P36888); test: Inhibition of Flt3 at 10 uM
[5] = target: Serine/threonine-protein kinase PLK1 (Homo sapiens) (UniProt P53350); test: Inhibition of Plk1 at 10 uM
[6] = target: T1, Vascular endothelial growth factor receptor 2 (Homo sapiens, UniProt P35968); test: Inhibition of VEGFR2 by HTRF assay in presence of 2 uM ATP
Procedure, shortened: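 HTRF kinase assay with KDR enzyme (3–4 ng) and biotinylated pGAT substrate. ATP added to start, 45 min at RT. Stopped with EDTA/KF buffer plus Eu-cryptate anti-phosphotyrosine antibody, 2 h RT, then HTRF read. IC50 from 10-point log concentration curves, mean of at least two duplicate runs.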

[7] = target: Receptor tyrosine-protein kinase erbB-2 (Homo sapiens) (UniProt P04626); test: Inhibition of ErbB2 at 10 uM
[8] = target: Macrophage-stimulating protein receptor (Homo sapiens) (UniProt Q04912); test: Inhibition of Ron at 10 uM
[9] = Inhibition of PKA at 10 uM
[10] = target: Aurora kinase B (Homo sapiens) (UniProt Q96GD4); test: Inhibition of Aurora B at 10 uM
[11] = target: T2, Aurora kinase A (Homo sapiens) (UniProt O14965); test: Inhibition of Aurora A at 10 uM
T2 sequence (whole entry): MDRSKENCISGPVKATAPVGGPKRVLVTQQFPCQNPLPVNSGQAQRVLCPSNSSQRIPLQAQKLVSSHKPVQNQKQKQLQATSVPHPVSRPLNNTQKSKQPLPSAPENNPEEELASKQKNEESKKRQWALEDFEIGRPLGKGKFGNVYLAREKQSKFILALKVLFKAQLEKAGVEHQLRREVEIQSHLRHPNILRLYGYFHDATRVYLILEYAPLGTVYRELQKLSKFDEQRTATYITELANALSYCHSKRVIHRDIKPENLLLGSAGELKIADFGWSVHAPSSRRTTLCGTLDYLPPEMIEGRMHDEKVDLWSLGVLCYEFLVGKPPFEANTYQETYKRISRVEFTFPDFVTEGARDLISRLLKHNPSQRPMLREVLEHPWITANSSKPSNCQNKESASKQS

[12] = target: T1, Vascular endothelial growth factor receptor 2; test: Inhibition of VEGF-induced phosphorylation of VEGFR2 by cell-based ELISA
[13] = target: Hepatocyte growth factor receptor (Homo sapiens) (UniProt P08581); test: Inhibition of c-Met at 10 uM
[14] = target: Proto-oncogene tyrosine-protein kinase Src (Homo sapiens) (UniProt P12931); test: Inhibition of Src at 10 uM
Sequence of Proto-oncogene tyrosine-protein kinase Src (Homo sapiens) (P12931 2-536 limits assumed): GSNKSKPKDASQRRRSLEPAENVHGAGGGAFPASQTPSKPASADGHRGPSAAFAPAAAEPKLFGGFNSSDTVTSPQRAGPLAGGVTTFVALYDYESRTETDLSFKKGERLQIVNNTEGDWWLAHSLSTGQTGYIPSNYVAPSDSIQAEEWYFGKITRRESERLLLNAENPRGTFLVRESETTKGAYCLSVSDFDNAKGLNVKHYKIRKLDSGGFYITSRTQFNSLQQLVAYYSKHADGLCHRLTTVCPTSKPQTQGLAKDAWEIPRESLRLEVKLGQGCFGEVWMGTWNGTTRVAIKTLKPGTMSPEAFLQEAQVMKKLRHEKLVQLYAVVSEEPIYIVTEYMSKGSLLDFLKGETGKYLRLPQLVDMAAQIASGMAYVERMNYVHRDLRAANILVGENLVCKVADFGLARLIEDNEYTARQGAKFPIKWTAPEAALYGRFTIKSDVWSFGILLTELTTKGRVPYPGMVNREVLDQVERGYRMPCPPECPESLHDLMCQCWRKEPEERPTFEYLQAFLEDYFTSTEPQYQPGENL

[15] = target: Glycogen synthase kinase-3 beta (Homo sapiens) (UniProt P49841); test: Inhibition of GSK3-beta at 10 uM
[16] = target: Cyclin-dependent kinase 2 (Homo sapiens) (UniProt P24941); test: Inhibition of Cdk2 at 10 uM
[17] = target: Insulin-like growth factor 1 receptor (Homo sapiens) (UniProt P08069); test: Inhibition of IGF1R at 10 uM
[18] = target: Cyclin-dependent kinase 1 (Homo sapiens) (UniProt P06493); test: Inhibition of Cdk1 at 10 uM
[19] = target: Fibroblast growth factor receptor 1 (Homo sapiens) (UniProt P11362); test: Inhibition of FGFR1 at 10 uM
Sequence of Fibroblast growth factor receptor 1 (Homo sapiens) (P11362 22-822 limits assumed): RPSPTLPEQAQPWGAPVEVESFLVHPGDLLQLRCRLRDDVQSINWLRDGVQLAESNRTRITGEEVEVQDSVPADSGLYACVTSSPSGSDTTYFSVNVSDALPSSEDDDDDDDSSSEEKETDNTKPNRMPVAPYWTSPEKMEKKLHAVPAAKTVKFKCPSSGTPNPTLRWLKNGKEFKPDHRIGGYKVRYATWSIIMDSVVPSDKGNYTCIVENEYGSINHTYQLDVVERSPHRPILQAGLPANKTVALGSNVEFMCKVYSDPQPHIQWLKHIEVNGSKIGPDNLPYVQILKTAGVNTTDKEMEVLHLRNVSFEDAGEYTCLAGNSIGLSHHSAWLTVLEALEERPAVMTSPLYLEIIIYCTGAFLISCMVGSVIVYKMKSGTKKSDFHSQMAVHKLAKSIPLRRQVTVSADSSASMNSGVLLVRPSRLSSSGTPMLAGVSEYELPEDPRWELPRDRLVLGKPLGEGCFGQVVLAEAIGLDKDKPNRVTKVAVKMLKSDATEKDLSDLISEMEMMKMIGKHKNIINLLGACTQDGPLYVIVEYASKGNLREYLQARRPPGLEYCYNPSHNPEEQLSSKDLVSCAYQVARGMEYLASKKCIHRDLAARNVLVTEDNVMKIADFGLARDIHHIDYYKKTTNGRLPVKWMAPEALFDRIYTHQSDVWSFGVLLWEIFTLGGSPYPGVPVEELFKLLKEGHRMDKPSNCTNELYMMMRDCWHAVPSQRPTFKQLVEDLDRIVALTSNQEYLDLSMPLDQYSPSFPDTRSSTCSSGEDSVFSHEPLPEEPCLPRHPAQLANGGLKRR

[20] = target: Insulin receptor (Homo sapiens) (UniProt P06213); test: Inhibition of IR at 10 uM
Sequence of Insulin receptor (Homo sapiens) (P06213 28-758 limits assumed): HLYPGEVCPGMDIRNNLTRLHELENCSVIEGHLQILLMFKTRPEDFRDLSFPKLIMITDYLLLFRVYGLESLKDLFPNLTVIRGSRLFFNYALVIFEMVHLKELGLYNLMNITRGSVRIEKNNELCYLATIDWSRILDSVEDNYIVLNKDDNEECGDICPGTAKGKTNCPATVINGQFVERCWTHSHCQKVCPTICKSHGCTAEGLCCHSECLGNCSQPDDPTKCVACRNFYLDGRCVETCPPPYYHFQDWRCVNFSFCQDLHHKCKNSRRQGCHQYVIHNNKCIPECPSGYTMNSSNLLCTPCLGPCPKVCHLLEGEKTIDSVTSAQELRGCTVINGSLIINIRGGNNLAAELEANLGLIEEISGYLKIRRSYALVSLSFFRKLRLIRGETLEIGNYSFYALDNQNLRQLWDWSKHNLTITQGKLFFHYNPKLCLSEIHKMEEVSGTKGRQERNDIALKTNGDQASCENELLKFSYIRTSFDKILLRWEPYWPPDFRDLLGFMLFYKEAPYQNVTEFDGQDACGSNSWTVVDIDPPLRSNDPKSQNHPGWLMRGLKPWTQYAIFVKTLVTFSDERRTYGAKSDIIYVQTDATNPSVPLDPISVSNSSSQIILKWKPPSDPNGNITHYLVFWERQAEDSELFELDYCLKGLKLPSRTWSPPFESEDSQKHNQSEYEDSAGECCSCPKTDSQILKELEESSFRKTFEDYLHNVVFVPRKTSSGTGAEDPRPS
Sequence of Insulin receptor (Homo sapiens) (P06213 763-1382 limits assumed): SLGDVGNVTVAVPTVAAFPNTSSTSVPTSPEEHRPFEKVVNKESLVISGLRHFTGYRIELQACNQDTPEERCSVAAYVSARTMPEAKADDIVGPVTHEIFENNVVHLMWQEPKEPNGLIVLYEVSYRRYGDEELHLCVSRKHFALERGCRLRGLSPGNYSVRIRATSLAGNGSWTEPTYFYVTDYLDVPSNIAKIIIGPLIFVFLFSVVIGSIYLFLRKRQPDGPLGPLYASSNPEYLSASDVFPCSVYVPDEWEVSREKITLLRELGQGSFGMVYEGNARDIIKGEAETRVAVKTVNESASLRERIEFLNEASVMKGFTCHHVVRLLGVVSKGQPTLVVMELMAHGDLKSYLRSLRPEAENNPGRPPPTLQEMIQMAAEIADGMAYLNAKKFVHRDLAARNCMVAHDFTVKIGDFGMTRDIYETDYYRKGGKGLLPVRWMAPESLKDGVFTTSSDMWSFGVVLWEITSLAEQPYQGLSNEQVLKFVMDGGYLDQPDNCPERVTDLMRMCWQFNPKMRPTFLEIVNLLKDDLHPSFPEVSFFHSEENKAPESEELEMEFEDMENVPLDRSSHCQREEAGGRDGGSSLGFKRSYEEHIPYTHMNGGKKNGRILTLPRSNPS

[21] = target: Bcr/Abl fusion protein (Homo sapiens) (UniProt P00519+P11274); test: Inhibition of Bcr-Abl at 10 uM; format: protein assay

Sequence of Epidermal growth factor receptor (Homo sapiens) (P00533 whole entry): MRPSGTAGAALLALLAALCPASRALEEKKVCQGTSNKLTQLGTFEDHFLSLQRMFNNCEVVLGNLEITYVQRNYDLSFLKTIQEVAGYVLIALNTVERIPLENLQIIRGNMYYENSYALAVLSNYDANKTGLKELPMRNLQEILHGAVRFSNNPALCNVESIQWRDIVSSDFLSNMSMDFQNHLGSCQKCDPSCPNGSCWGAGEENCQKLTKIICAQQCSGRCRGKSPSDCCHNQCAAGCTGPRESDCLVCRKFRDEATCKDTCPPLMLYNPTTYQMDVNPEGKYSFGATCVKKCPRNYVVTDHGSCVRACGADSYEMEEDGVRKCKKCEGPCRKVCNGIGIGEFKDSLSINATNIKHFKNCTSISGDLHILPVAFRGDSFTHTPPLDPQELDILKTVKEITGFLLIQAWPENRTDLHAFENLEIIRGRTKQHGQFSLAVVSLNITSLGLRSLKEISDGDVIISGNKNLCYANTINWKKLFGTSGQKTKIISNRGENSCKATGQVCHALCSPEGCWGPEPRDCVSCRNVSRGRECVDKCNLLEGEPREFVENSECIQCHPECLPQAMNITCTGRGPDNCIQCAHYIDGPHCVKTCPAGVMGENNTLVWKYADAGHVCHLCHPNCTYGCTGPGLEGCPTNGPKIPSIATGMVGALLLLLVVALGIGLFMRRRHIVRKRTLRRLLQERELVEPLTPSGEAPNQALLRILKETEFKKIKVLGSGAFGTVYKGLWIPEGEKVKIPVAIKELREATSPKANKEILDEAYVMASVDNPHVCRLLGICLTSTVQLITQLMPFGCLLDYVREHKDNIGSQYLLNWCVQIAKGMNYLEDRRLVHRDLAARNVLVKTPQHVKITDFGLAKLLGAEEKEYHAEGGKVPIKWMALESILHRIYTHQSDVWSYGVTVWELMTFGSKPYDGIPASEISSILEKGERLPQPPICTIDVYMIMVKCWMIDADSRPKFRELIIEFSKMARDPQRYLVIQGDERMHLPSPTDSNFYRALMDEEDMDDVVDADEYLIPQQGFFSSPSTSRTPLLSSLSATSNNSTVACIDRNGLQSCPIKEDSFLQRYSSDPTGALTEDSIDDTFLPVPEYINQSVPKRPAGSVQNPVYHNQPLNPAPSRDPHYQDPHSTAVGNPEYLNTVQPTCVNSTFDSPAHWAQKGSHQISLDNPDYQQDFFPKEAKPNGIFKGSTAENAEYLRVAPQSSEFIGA
Sequence of Receptor-type tyrosine-protein kinase FLT3 (Homo sapiens) (P36888 whole entry): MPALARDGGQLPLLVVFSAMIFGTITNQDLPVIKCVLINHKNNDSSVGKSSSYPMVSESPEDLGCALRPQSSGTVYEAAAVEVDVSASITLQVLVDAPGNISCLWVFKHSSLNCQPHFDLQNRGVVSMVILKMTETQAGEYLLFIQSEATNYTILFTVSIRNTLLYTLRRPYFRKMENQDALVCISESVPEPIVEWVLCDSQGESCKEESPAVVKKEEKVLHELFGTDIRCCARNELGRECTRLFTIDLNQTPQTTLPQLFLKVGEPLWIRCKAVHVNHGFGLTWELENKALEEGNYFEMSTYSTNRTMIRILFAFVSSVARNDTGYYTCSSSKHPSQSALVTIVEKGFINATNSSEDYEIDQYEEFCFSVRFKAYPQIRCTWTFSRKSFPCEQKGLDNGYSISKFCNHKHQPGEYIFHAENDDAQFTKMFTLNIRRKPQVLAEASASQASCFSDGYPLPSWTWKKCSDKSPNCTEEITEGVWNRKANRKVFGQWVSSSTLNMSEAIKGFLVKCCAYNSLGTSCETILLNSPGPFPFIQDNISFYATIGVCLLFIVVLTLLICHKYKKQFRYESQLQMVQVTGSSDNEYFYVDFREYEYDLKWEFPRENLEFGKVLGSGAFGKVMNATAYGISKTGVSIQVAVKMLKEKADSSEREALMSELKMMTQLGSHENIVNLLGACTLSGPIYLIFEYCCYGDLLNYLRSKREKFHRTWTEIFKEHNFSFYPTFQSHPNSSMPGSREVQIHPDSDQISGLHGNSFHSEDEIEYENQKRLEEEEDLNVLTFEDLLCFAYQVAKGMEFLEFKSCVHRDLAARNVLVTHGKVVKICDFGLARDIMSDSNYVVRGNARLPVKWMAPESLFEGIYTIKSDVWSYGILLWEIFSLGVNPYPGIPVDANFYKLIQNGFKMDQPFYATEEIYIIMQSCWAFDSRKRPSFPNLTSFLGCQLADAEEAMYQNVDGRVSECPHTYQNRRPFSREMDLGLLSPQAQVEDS

FC(F)(F)c1cccc(-n2cc(-c3ccccc3NCc3ccc4c(c3)OCO4)nn2)c1
< 5.00: pIC50 [1] | pIC50 [6] | pIC50 [12]
< 30%: inhibition [2] | inhibition [3] | inhibition [4] | inhibition [5] | inhibition [7] | inhibition [8] | inhibition [9] | inhibition [10] | inhibition [11] | inhibition [13] | inhibition [14] | inhibition [15] | inhibition [16] | inhibition [17] | inhibition [18] | inhibition [19] | inhibition [20] | inhibition [21]

FC(F)(F)Oc1cccc(-n2cc(-c3ccccc3NCc3ccncc3)nn2)c1
7.14: pIC50 [1]
7.18: pIC50 [6]
7.07: pIC50 [12]
< 30%: inhibition [2] | inhibition [3] | inhibition [4] | inhibition [5] | inhibition [7] | inhibition [8] | inhibition [9] | inhibition [10] | inhibition [11] | inhibition [13] | inhibition [14] | inhibition [15] | inhibition [16] | inhibition [17] | inhibition [18] | inhibition [19] | inhibition [20] | inhibition [21]

FC(F)(F)c1cccc(-n2cc(-c3ccccc3NCc3ccccn3)nn2)c1
< 5.00: pIC50 [1] | pIC50 [6] | pIC50 [12]
< 30%: inhibition [2] | inhibition [3] | inhibition [4] | inhibition [5] | inhibition [7] | inhibition [8] | inhibition [9] | inhibition [10] | inhibition [11] | inhibition [13] | inhibition [14] | inhibition [15] | inhibition [16] | inhibition [17] | inhibition [18] | inhibition [19] | inhibition [20] | inhibition [21]

FC(F)(F)c1cc(-n2cc(-c3ccccc3NCc3ccncc3)nn2)ccc1Cl
6.36: pIC50 [6]
< 30%: inhibition [2] | inhibition [3] | inhibition [4] | inhibition [5] | inhibition [7] | inhibition [8] | inhibition [9] | inhibition [10] | inhibition [11] | inhibition [13] | inhibition [14] | inhibition [15] | inhibition [16] | inhibition [17] | inhibition [18] | inhibition [19] | inhibition [20] | inhibition [21]
6.29: pIC50 [1]
6.11: pIC50 [12]

CC(C)(C)c1ccc(-n2cc(-c3ccccc3NCc3ccncc3)nn2)cc1
5.79: pIC50 [12]
6.28: pIC50 [1]
< 30%: inhibition [2] | inhibition [3] | inhibition [4] | inhibition [5] | inhibition [7] | inhibition [8] | inhibition [9] | inhibition [10] | inhibition [11] | inhibition [13] | inhibition [14] | inhibition [15] | inhibition [16] | inhibition [17] | inhibition [18] | inhibition [19] | inhibition [20] | inhibition [21]
6.21: pIC50 [6]

Clc1cccc(-n2cc(-c3ccccc3NCc3c[nH]cn3)nn2)c1
< 30%: inhibition [2] | inhibition [3] | inhibition [4] | inhibition [5] | inhibition [7] | inhibition [8] | inhibition [9] | inhibition [10] | inhibition [11] | inhibition [13] | inhibition [14] | inhibition [15] | inhibition [16] | inhibition [17] | inhibition [18] | inhibition [19] | inhibition [20] | inhibition [21]
< 5.00: pIC50 [1] | pIC50 [6] | pIC50 [12]
